The source made the active and inactive calls. The rule behind the calls is not given here.
Tests used:
[1] = molecular target: T1, Neuronal acetylcholine receptor subunit alpha-7 (Homo sapiens, UniProt P36544); test: Allosteric modulator activity at alpha7 nAChR in human IMR32 cells assessed as stimulation of agonist-induced intracellular calcium level by FLIPR assay; format: functional, cell-based, IMR-32
Method in brief: (§1)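 IMR-32 human neuroblastoma cells (endogenous α7) on poly-D-lysine plates, loaded with calcium-4 no-wash dye in NMDG buffer (10 mM HEPES pH 7.4, 10 mM CaCl2) 1 h at 25 °C. Peak fluorescence over baseline, normalized to maximum; EC50 from 2–5 experiments in duplicate.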

[2] = molecular target: T1, Neuronal acetylcholine receptor subunit alpha-7; test: Allosteric modulator activity at alpha7 nAChR in human IMR32 cells assessed as stimulation of agonist-induced intracellular calcium level by FLIPR assay relative to 1-(5-chloro-2,4-dimethoxyphenyl)-3-(5-methylisoxazol-3-yl)urea; format: functional, cell-based; conditions: IMR-32; method in brief: as §1
[3] = Metabolic stability in rat liver microsomes assessed as compound remaining after 30 mins; format: ADME, Microsome; conditions: read-out: Stability
Method in brief: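 Microsomes prewarmed 10 min at 37 °C; reaction started with compound (1 µM final) and NADPH (1 mM final) at 0.5 mg/mL protein, in triplicate. Sampled at 0, 10, 20 and 30 min; stopped with acetonitrile/methanol containing warfarin internal standard; centrifuged supernatant analysed by HPLC-MS.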

[4] = Cmax in rat at 2 umol/kg, po; format: ADME, organism-based; parameters: dose 2 umol/kg, route oral; conditions: in vivo
Oocyte [5] = test: Modulator activity at alpha7 nAChR in Xenopus laevis oocytes cells assessed as activation of electric currents at 0.1 nM to 10 uM at -60 mV by two-electrode voltage clamp technique; format: cell-based
Method in brief: (§2)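 Xenopus oocytes, collagenase-defolliculated, injected with ~20–25 ng α7 nAChR cRNA, kept at 18 °C and used 2–7 days later. Two-electrode voltage clamp at −60 mV, room temperature, in Ba2+-OR2 with 0.5 µM atropine. Modulator applied ≥60 s before 1 s application of 100 µM ACh. Apparent peak current expressed as percent of 100 µM ACh response; sigmoidal variable-slope fit.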

[6] = molecular target: Neuronal acetylcholine receptor; alpha3/beta4 (Homo sapiens) (UniProt P30926+P32297); test: Activity at human recombinant alpha3beta4 nAChR expressed in HEK293 cells assessed as potentiation of nicotine-evoked calcium transients up to 30 uM; format: cell-based
Rattus norvegicus [7] = test: Plasma concentration Sprague-Dawley rat at 3 mg/kg; format: ADME, organism-based; parameters: dose 3 mg/kg; conditions: in vivo
Method in brief: (§3)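 Anesthetized rat cardiovascular assay at 3, 10 and 30 mg/kg, with plasma concentrations measured alongside mean arterial pressure, heart rate, contractility and peripheral vascular resistance.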

Brain [8] = test: Drug level in brain of DBA/2 mouse model of sensory gating deficits at 1 umol/kg, ip; format: functional, tissue-based
Method in brief: (§4)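 DBA/2 mice dosed ip at 0.1, 1.0 or 10.0 µmol/kg in vehicle of 5% DMSO and 5% Solutol in PBS; brain concentration reported in ng/g.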

Oocyte [9] = test: Modulator activity at alpha7 nAChR in Xenopus laevis oocytes cells assessed as enhancement of acetylcholine-evoked electric currents at -60 mV by two-electrode voltage clamp technique; format: cell-based; method in brief: as §2
[10] = Half life in rat at 2 umol/kg, iv; format: ADME, organism-based; conditions: in vivo
Brain [11] = test: Drug level in brain of DBA/2 mouse model of sensory gating deficits at 10 umol/kg, ip; format: functional, tissue-based; method in brief: as §4
[12] = Volume of distribution at steady state in monkey at 0.5 umol/kg, iv; format: ADME, organism-based, Macaca mulatta; conditions: rhesus monkey, in vivo, read-out: Vdss
[13] = Volume of distribution at steady state in rat at 2 umol/kg, iv; format: ADME, organism-based; conditions: in vivo, read-out: Vdss
Rattus norvegicus [14] = test: Plasma concentration Sprague-Dawley rat at 30 mg/kg; format: ADME, organism-based; parameters: dose 30 mg/kg; conditions: in vivo; method in brief: as §3
[15] = Oral bioavailability in dog at 1 umol/kg; format: ADME, organism-based, Canis lupus familiaris; conditions: in vivo
[16] = Half life in monkey at 0.5 umol/kg, iv; format: ADME, organism-based, Macaca mulatta; conditions: rhesus monkey, in vivo
Rattus norvegicus [17] = test: Plasma concentration Sprague-Dawley rat at 10 mg/kg; format: ADME, organism-based; parameters: dose 10 mg/kg; conditions: in vivo; method in brief: as §3
[18] = Plasma clearance in dog at 0.5 umol/kg, iv; format: ADME, organism-based, Canis lupus familiaris
[19] = Half life in dog at 0.5 umol/kg, iv; format: ADME, organism-based, Canis lupus familiaris; conditions: in vivo
[20] = Cmax in dog at 1 umol/kg, po; format: ADME, organism-based, Canis lupus familiaris; parameters: dose 1 umol/kg, route oral; conditions: in vivo
[21] = Cmax in monkey at 1 umol/kg, po; format: ADME, organism-based, Macaca mulatta; parameters: dose 1 umol/kg, route oral; conditions: rhesus monkey, in vivo
Oocyte [22] = test: Modulator activity at alpha7 nAChR in Xenopus laevis oocytes cells assessed as decay of acetylcholine-evoked electric current response at -60 mV by two-electrode voltage clamp technique; format: cell-based; method in brief: as §2
Mus musculus = test: Improvement in gating deficits in DBA/2 mouse model of sensory gating deficits assessed as reduction in ratio of response to test stimulus relative to preceding response to conditioning stimulus at 0.1 to 10 umol/kg, ip by paired auditory stimulus paradigm assay; format: functional, organism-based
Method in brief: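 DBA/2 mice (16–20 g) implanted with hippocampal CA3 EEG electrodes under ketamine/xylazine/acepromazine, ≥4 days recovery. Dosed ip in 5% DMSO/5% Solutol in PBS immediately before recording; 120 paired 5 ms white-noise bursts 0.5 s apart over 30 min. N40 amplitude T:C ratio. Within-subjects random-order crossover with vehicle, ≥72 h apart; mean ± SEM, one-way ANOVA with Newman-Keuls test.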

[23] = Plasma clearance in monkey at 0.5 umol/kg, iv; format: ADME, organism-based, Macaca mulatta; conditions: rhesus monkey
[24] = molecular target: Neuronal acetylcholine receptor subunit alpha-7 (Rattus norvegicus) (UniProt Q05941); test: Modulator activity at alpha7 nAChR in rat neonatal cortical neurons assessed as enhancement of (R)-4-chloro-N-(quinuclidin-8-yl)benzamide-induced calcium flux response at 5 uM by FLIPR assay
Neuronal acetylcholine receptor subunit alpha-7 (Rattus norvegicus), sequence (Q05941 whole entry): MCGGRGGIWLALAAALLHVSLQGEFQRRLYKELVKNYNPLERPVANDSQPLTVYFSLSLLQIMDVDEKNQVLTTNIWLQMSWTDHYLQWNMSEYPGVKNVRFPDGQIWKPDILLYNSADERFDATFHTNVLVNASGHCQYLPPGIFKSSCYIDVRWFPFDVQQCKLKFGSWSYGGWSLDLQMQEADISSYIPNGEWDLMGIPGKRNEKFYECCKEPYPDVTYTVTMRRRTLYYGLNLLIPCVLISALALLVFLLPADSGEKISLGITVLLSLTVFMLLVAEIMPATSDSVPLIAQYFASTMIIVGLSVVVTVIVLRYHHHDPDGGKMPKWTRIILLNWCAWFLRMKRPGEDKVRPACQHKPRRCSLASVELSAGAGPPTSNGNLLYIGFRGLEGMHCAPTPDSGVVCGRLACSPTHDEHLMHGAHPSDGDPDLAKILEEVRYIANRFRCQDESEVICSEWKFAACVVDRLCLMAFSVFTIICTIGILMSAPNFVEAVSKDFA
Method in brief: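 Primary neonatal rat cortical neurons cultured on poly-D-lysine plates (10000 cells/well), assayed 3 days after plating. Calcium-3 dye in HBSS with 20 mM HEPES. After 10 s baseline, modulator added for 3–5 min, then agonist. Peak fluorescence increase over baseline in RFU, normalized to maximal value.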

[25] = Volume of distribution at steady state in dog at 0.5 umol/kg, iv; format: ADME, organism-based, Canis lupus familiaris; conditions: in vivo, read-out: Vdss
[26] = Oral bioavailability in rat at 2 umol/kg; format: ADME, organism-based; conditions: in vivo
Brain [27] = test: Drug level in brain of DBA/2 mouse model of sensory gating deficits at 0.1 umol/kg, ip; format: functional, tissue-based; method in brief: as §4
[28] = Plasma clearance in rat at 2 umol/kg, iv; format: ADME, organism-based
[29] = molecular target: Neuronal acetylcholine receptor; alpha4/beta2 (Homo sapiens) (UniProt P17787+P43681); test: Activity at human recombinant alpha4beta2 nAChR expressed in HEK293 cells assessed as potentiation of nicotine-evoked calcium transients up to 30 uM; format: cell-based
[30] = Oral bioavailability in monkey at 1 umol/kg; format: ADME, organism-based, Macaca mulatta; conditions: rhesus monkey, in vivo

T1 sequence (P36544 whole entry): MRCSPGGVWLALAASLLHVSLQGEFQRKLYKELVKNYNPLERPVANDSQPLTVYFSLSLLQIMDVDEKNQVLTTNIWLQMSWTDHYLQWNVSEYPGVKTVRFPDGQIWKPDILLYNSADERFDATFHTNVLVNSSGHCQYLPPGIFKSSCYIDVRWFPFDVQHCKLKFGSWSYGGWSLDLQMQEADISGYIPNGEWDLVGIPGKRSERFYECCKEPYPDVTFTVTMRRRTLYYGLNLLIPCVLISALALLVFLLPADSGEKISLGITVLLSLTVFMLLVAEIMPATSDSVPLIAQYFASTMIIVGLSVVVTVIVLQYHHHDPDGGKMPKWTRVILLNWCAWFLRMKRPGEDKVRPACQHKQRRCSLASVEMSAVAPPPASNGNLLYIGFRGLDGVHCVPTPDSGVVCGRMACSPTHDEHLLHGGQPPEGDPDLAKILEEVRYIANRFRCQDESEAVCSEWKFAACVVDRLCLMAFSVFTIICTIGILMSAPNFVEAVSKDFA

`Cc1c(C(=O)N2CCOCC2)cc(-c2ccc(Cl)cc2)n1-c1ccc(S(N)(=O)=O)cc1` showed an EC50 [1] greater than 30 µM and an Efficacy [2] of 5%.

Work on `Cc1c(C(=O)N2CCCCC2)cc(-c2ccc(Cl)cc2)n1-c1ccc(S(N)(=O)=O)cc1` yielded an EC50 [1] greater than 30 µM and an Efficacy [2] of 11%.

`CC(=O)c1cc(-c2ccc(Cl)cc2)n(-c2ccc(S(N)(=O)=O)cc2)c1C` gave a remaining at 0.5 h [3] of 64%.

For `Cc1c(C(=O)c2ccc(Cl)cc2)cc(-c2ccc(Cl)cc2)n1-c1ccc(S(N)(=O)=O)cc1`, the EC50 [1] was greater than 30 µM and the Efficacy [2] was 5%.

For `Cc1c(C(=O)CC(C)C)cc(-c2ccc(Cl)cc2)n1-c1ccc(S(N)(=O)=O)cc1`, the EC50 [1] was 3.9 µM, the Efficacy [2] was 74% and the remaining at 0.5 h [3] was 44%.

For `CCOC(=O)c1cc(-c2ccc(Br)cc2)n(-c2ccc(S(N)(=O)=O)cc2)c1C`, the EC50 [1] was 2.6 µM, the Efficacy [2] was 20% and the remaining at 0.5 h [3] was 2%.

`COc1ccc(F)cc1C(=O)c1cc(-c2ccc(Cl)cc2)n(-c2ccc(S(N)(=O)=O)cc2)c1C` gave an EC50 [1] of 10.5 µM, an Efficacy [2] of 26% and a remaining at 0.5 h [3] of 45%.

Work on `Cc1cc(C(=O)c2cc(-c3ccc(Cl)cc3)n(-c3ccc(S(N)(=O)=O)cc3)c2C)ccc1Cl` yielded an EC50 [1] of 4.88 µM, an Efficacy [2] of 9% and a remaining at 0.5 h [3] of 38%.

For `Cc1ccc(C(=O)c2cc(-c3ccc(Cl)cc3)n(-c3ccc(S(N)(=O)=O)cc3)c2C)cc1`, the EC50 [1] was greater than 30 µM and the Efficacy [2] was 7%.

With `Cc1c(C(=O)O)cc(-c2ccc(Cl)cc2)n1-c1ccc(S(N)(=O)=O)cc1` the EC50 [1] was greater than 30 µM and the Efficacy [2] was 8%.

`CCN(C)C(=O)c1cc(-c2ccc(Cl)cc2)n(-c2ccc(S(N)(=O)=O)cc2)c1C` showed an EC50 [1] greater than 30 µM and an Efficacy [2] of 3%.

`Cc1c(C(=O)N(C)C(C)C)cc(-c2ccc(Cl)cc2)n1-c1ccc(S(N)(=O)=O)cc1` gave an EC50 [1] greater than 30 µM and an Efficacy [2] of 8%.

Compound `CCCN(CCO)C(=O)c1cc(-c2ccc(Cl)cc2)n(-c2ccc(S(N)(=O)=O)cc2)c1C` has an EC50 [1] of 3.6 µM, an Efficacy [2] of 11% and a remaining at 0.5 h [3] of 58%.

For `CCC(=O)c1cc(-c2ccc(Cl)cc2)n(-c2ccc(S(N)(=O)=O)cc2)c1C`, the Cmax [4] was 41 ng/mL, the Activity (Oocyte [5]) was “inactive” and the Activity [6] was “inactive”. For the same compound, the Cp (Rattus norvegicus [7]) was 1000 ng/mL, the Drug uptake (Brain [8]) was 15 ng/g and the Activity (Oocyte [9]) was “Dose-dependent effect”. The half-life [10] was 1.7 h, the Drug uptake (Brain [11]) was 140 ng/g and the Vd [12] was 2.8 L/kg. For the same compound, the Vd [13] was 4.6 L/kg, the Cp (Rattus norvegicus [14]) was 12400 ng/mL and the bioavailability [15] was 55%. For the same compound, the half-life [16] was 1 h, the remaining at 0.5 h [3] was 96% and the Cp (Rattus norvegicus [17]) was 5000 ng/mL. It also gave a clearance [18] of 18.3 mL/min/kg, a half-life [19] of 1.3 h and a Cmax [20] of 87 ng/mL. For the same compound, the Cmax [21] was 17 ng/mL, the Activity (Oocyte [22]) was “Active” and the Activity (Mus musculus) was “Active”. The clearance [23] was 41.7 mL/min/kg, the Activity [24] was “Active” and the Vd [25] was 1.7 L/kg. The bioavailability [26] was 83%, the Drug uptake (Brain [27]) was 2 ng/g and the clearance [28] was 35 mL/min/kg. The Activity [29] was “inactive” and the bioavailability [30] was 68%.

`CCOC(=O)c1cc(-c2ccc(Cl)cc2)n(-c2ccc(S(N)(=O)=O)cc2)c1C` showed a remaining at 0.5 h [3] of 3%.

For `Cc1c(C(=O)N(C)C)cc(-c2ccc(Cl)cc2)n1-c1ccc(S(N)(=O)=O)cc1`, the EC50 [1] was greater than 30 µM and the Efficacy [2] was 4%.

For `Cc1c(C(=O)N2CCCC2)cc(-c2ccc(Cl)cc2)n1-c1ccc(S(N)(=O)=O)cc1`, the EC50 [1] was 9.4 µM, the Efficacy [2] was 57% and the remaining at 0.5 h [3] was 31%.

`Cc1c(C(=O)C2CC2)cc(-c2ccc(Cl)cc2)n1-c1ccc(S(N)(=O)=O)cc1` gave an EC50 [1] of 4.9 µM, an Efficacy [2] of 25% and a remaining at 0.5 h [3] of 92%.
